This note sets out measurements from ChEMBL document CHEMBL2429859, “Inhibiting aberrant signal transducer and activator of transcription protein activation with tetrapodal, small molecule Src homology 2 domain binders: promising agents against multiple myeloma” (J Med Chem, 2013).

Each structure is given as a SMILES string. Active and inactive are the calls of the source. The rule behind the calls is not given here.

Experiment [1] concerns the target T1, Signal transducer and activator of transcription 3 (Homo sapiens, UniProt P40763). The experiment is described as follows: Inhibition of Stat3 phosphorylation in human JJN-3 cells after 6 hrs by Western blot analysis. It counts as cell-based. Put shortly:
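Treated cells were washed in cold PBS and lysed 30 min on ice in Tris-HCl pH 7.4/NaCl/EDTA/1% NP-40 with PMSF, vanadate and protease inhibitors. Lysates were Bradford-normalized, and 10-30 µg protein was run on 7-10% SDS-PAGE and transferred to PVDF. Blots were blocked in 5% BSA/TBST, probed overnight at 4 °C, then with HRP secondary, and detected by ECL.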
(Immunoblotting shows a protein as a band on a membrane.)

Another experiment deals with XG6. As to the kind of experiment: Cytotoxicity against human XG6 cells assessed as inhibition of cell viability after 72 hrs by MTT assay. The class given is functional, cell-based. Put shortly:
(§1)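 Myeloma lines were seeded at 1-3 x 10^4 cells per well onto compound or vehicle, in triplicate, and cultured 72 h at 37 °C in 5% CO2. Viability was measured colorimetrically by MTT assay relative to DMSO control. EC50 was fitted to a standard dose-response curve where applicable.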
(In general: Formazan colour is commonly taken as a measure of viable cells.)

In experiment [2] the target is T1, Signal transducer and activator of transcription 3. The experiment is described as follows: Inhibition of Stat3-mediated luciferase expression in human 8226 cells after 6 hrs. The class given is cell-based. Put shortly: (§2)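 Myeloma cells stably carried a Stat3-driven firefly luciferase reporter (puromycin-selected) and a CMV-driven Renilla luciferase internal control (hygromycin-selected), each selected for 2 weeks. After drug treatment, dual luciferase activity was read as relative luciferase units, firefly/Renilla.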

The target is the same in experiment [3]. The experiment is described as follows: Competitive binding affinity to Stat3 SH2 domain (unknown origin) using 5-FAM-GpYLPQTV-NH2 as probe assessed as phosphopetide complex formation after 30 mins by fluorescence polarization assay. Put shortly: (§3)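 Fluorescence polarization. Recombinant STAT protein was incubated with the 5-FAM-GpYLPQTV-NH2 peptide probe and inhibitor for 30 min. Polarized fluorescence was plotted against inhibitor concentration, and IC50 was obtained by fitting a dose-response curve.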
On the technique in general: Polarisation of emitted light reports the rotation of a fluorescent probe.

The subject of another experiment is DU-145. As to the kind of experiment: Cytotoxicity against human DU145 cells assessed as cell viability after 72 hrs by MTS assay. It counts as functional, cell-based. To be noted: DU-145, 72 h. In a few lines: (§4)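 Cells were seeded at 1-3 x 10^4 per well into wells already holding compound or vehicle, in triplicate. Incubation was 72 h at 37 °C in 5% CO2. Viability was read by MTS colorimetry relative to DMSO control, and EC50 was fitted to a standard dose-response curve where applicable.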

Another experiment relates to SK-MM-2. The experiment is described as follows: Cytotoxicity against human SKMM-2 cells assessed as inhibition of cell viability after 72 hrs by MTT assay. It counts as functional, cell-based. In a few lines:
as §1

The next experiment has as its system OCI-AML2. As to the kind of experiment: Cytotoxicity against human OCI-AML2 cells assessed as cell viability after 72 hrs by MTS assay. The class given is functional, cell-based. To be noted: OCI-AML2, 72 h. In a few lines:
as §4

Experiment [4] deals with RPMI-8226. As to the kind of experiment: Induction of apoptosis in human RPMI8226 cells assessed as transformation of viable cells to early apoptotic cells measured at 24 hrs by annexin V/propidium iodide staining-based flow cytometric analysis. It counts as functional, cell-based. In a few lines: (§5)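 Apoptosis was measured by flow cytometry of Annexin V and propidium iodide staining. Viable, early apoptotic and late apoptotic cells were scored by quadrant, with time points at 24 and 48 h.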

Experiment [5] deals with T1, Signal transducer and activator of transcription 3. The experiment is described as follows: Inhibition of Stat3-mediated luciferase expression in human XG6 cells after 6 hrs. It counts as cell-based. In a few lines: as §2
For a further experiment, the system named is MM1.S. The experiment is described as follows: Cytotoxicity against human MM1S cells assessed as inhibition of cell viability after 72 hrs by MTT assay. It counts as functional, cell-based. In a few lines: as §1
For experiment [6], the target named is T2, Signal transducer and activator of transcription 1-alpha/beta (Homo sapiens, UniProt P42224).
T2 sequence (P42224 whole entry): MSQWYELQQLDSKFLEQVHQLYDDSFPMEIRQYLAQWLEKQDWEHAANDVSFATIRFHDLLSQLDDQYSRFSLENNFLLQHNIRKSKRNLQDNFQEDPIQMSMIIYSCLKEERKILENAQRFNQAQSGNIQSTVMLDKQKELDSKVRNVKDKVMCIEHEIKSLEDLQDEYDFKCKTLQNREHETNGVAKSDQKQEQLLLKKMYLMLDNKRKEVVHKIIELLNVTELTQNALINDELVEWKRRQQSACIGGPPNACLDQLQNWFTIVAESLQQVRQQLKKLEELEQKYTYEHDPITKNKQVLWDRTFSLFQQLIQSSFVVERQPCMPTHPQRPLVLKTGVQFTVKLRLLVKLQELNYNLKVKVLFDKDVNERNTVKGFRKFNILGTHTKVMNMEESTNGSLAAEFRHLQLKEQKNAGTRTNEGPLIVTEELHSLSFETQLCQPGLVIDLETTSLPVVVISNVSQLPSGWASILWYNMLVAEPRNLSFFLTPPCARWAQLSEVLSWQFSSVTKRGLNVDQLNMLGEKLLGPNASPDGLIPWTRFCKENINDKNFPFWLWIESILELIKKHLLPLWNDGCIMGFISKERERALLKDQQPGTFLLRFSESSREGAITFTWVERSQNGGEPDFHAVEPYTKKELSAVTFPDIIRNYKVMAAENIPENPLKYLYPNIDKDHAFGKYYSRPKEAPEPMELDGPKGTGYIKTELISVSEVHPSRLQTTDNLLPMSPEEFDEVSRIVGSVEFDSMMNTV
The experiment is described as follows: Binding affinity to Stat1 (unknown origin) using 5-FAM-GpYLPQTV-NH2 as probe assessed as phosphopetide complex formation after 30 mins by fluorescence polarization assay. In a few lines:
as §3

The target in experiment [7] is T1, Signal transducer and activator of transcription 3. As to the kind of experiment: Inhibition of IL-6-induced Stat3 phosphorylation in serum-starved human U937 cells at 10 to 20 uM incubated for 4 hrs prior to IL-6 induction measured after 15 mins by phopsho-flow cytometric analysis. It counts as cell-based. To be noted: U-937. Put shortly: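 Serum-starved U937 cells were pretreated with compound for 4 h, then stimulated 15 min with IL-6 (Stat3), GM-CSF (Stat5) or IFN (Stat1). Phosphorylation of each STAT was quantified by phospho-flow cytometry.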

Experiment [8] has as its system RPMI-8226. The experiment is described as follows: Induction of apoptosis in human RPMI8226 cells assessed as transformation of early apoptotic cells to late apoptotic cells measured at 48 hrs by annexin V/propidium iodide staining-based flow cytometric analysis. The class given is functional, cell-based. In a few lines:
as §5

Another experiment concerns XG7. As to the kind of experiment: Cytotoxicity against human XG7 cells assessed as inhibition of cell viability after 72 hrs by MTT assay. It counts as functional, cell-based. In a few lines:
as §1

The next experiment relates to NCI-H929. The experiment is described as follows: Cytotoxicity against human NCI-H929 cells assessed as inhibition of cell viability after 72 hrs by MTT assay. It counts as functional, cell-based. Put shortly:
as §1

T1 sequence (P40763 whole entry): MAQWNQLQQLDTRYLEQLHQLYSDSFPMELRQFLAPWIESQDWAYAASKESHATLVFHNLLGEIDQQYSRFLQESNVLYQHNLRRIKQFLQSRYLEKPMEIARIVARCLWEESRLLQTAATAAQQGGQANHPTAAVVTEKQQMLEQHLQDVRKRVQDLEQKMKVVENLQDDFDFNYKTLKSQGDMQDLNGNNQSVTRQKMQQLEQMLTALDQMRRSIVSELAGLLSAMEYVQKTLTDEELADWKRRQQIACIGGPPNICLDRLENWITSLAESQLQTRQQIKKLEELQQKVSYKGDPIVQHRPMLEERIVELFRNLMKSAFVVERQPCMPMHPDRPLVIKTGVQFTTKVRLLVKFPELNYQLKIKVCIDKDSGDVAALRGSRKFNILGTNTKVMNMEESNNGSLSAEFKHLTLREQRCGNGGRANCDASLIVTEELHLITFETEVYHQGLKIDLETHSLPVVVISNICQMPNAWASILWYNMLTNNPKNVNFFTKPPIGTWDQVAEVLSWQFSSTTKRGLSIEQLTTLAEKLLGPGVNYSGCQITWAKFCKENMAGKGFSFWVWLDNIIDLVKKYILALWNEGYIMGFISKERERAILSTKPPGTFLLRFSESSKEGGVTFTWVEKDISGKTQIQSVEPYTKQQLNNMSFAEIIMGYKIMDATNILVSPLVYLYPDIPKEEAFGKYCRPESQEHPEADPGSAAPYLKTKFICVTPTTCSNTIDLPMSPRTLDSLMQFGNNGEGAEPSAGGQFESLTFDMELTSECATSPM

Consider `O=C(O)c1ccc(N(Cc2ccc(C3CCCCC3)cc2)C(=O)CN(Cc2ccccc2C(F)(F)F)S(=O)(=O)c2c(F)c(F)c(F)c(F)c2F)cc1O`, for which the inhibition result (in experiment [1]; in the experiment with XG6; in experiment [2]; in the experiment with SK-MM-2; in experiment [5]; in the experiment with MM1.S) was “Dose-dependent effect” throughout. Also, the inhibition result with XG7 and with NCI-H929 was “Dose-dependent effect” in each case. Also, the IC50 (as a rule, the concentration at which inhibition is half-maximal) in [3] was 12.8 µM; in the experiment on DU-145, 14 µM; with OCI-AML2, 4.6 µM; in experiment [6] it was 10.9 µM. Further, the Activity result with RPMI-8226 [4] and with RPMI-8226 [8] was “Dose-dependent effect” throughout. In experiment [7], the inhibition result was “Active”.

As to `Cc1ccc(S(=O)(=O)N(CC(=O)N(Cc2ccc(C3CCCCC3)cc2)c2ccc(C(=O)O)c(O)c2)Cc2ccccc2C(F)(F)F)cc1`, the inhibition entry (in experiment [1]; with XG6; in experiment [2]; with SK-MM-2; in experiment [5]; in the experiment on MM1.S) was “Dose-dependent effect” throughout. The inhibition result in the experiment on XG7 and with NCI-H929 was “Dose-dependent effect” in each case. The IC50 in experiment [3] stood at 2.8 µM; in the experiment on DU-145, 16 µM; in the experiment with OCI-AML2 it was 12 µM; in experiment [6] it was 5.8 µM. Also, the Activity entry in the experiment with RPMI-8226 [4] and in the experiment with RPMI-8226 [8] was “Dose-dependent effect” throughout. Also, the inhibition entry in [7] is “Active”.
